Experiments:
Saccharomyces cerevisiae = experiment: Antifungal activity against Saccharomyces cerevisiae RS 322YK (rad 52Y) assessed as DNA damaging activity; type: functional, organism-based
How it was run: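 Growth inhibition of the rad 52 mutant strain RS322YK of *Saccharomyces cerevisiae*, measured as a zone of inhibition. Activity is reported as IC₁₂, the concentration giving a 12 mm diameter inhibition zone, in µg/ml. Sterols were also tested against the wild-type RAD⁺ strain.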

Vero = experiment: Cytotoxicity against african green monkey Vero cells; type: cell-based; conditions: Chlorocebus sabaeus

| Structure (SMILES) | IC12 (Saccharomyces cerevisiae) | IC50 (Vero) |
| --- | --- | --- |
| CC(C)C(=O)CC[C@@H](C)[C@H]1CC[C@H]2[C@@H]3CC=C4C[C@@H](O)CC[C@]4(C)[C@H]3CC[C@]12C | > 8000 µg/mL |  |
| CC(C)[C@@]1(CC[C@@H](C)[C@H]2CC[C@H]3[C@@H]4CC=C5C[C@@H](O)CC[C@]5(C)[C@H]4CC[C@]23C)CO1 | > 8000 µg/mL |  |
| C=C(CC[C@@H](C)[C@H]1CC[C@H]2[C@@H]3CC=C4C[C@@H](O)CC[C@]4(C)[C@H]3CC[C@]12C)C(C)C | > 8000 µg/mL |  |
| C=C(CC[C@@H](C)[C@H]1CC[C@H]2[C@@H]3[C@H](O)C=C4C[C@@H](O)CC[C@]4(C)[C@H]3CC[C@]12C)C(C)C | 7 µg/mL | 58 µM |
| CC(C)C(=O)CC[C@@H](C)[C@H]1CC[C@H]2[C@@H]3[C@H](O)C=C4C[C@@H](O)CC[C@]4(C)[C@H]3CC[C@]12C | 14 µg/mL | 9.9 µM |
| CC(C)C(=O)CC[C@@H](C)[C@H]1CC[C@H]2[C@@H]3[C@@H](O)C=C4C[C@@H](O)CC[C@]4(C)[C@H]3CC[C@]12C | > 500 µg/mL | 21 µM |
| C=C(CC[C@@H](C)[C@H]1CC[C@H]2[C@@H]3[C@@H](O)C=C4C[C@@H](O)CC[C@]4(C)[C@H]3CC[C@]12C)C(C)C | > 8000 µg/mL | 31 µM |
| CC(C)[C@@]1(CC[C@@H](C)[C@H]2CC[C@H]3[C@@H]4[C@@H](O)C=C5C[C@@H](O)CC[C@]5(C)[C@H]4CC[C@]23C)CO1 | > 8000 µg/mL | 16 µM |
| CC(C)[C@@]1(CC[C@@H](C)[C@H]2CC[C@H]3[C@@H]4[C@H](O)C=C5C[C@@H](O)CC[C@]5(C)[C@H]4CC[C@]23C)CO1 | 0.2 µg/mL | > 100 µM |
